The record followed here is ChEMBL document CHEMBL4325899, “Synthesis and photocytotoxic activity of [1,2,3]triazolo[4,5-h][1,6]naphthyridines and [1,3]oxazolo[5,4-h][1,6]naphthyridines” (Eur J Med Chem, 2019).

For orientation: CC50 means the concentration at which the toxic effect on the cells reaches its halfway point. A higher CC50 goes with lower toxicity to the cells. Usually EC50 stands for the concentration needed to bring the measured effect to its halfway point.

Series [1] is described as follows: Dark toxicity against human MCF10A cells preincubated for 5 mins followed by compound washout and measured after 72 hrs by MTT assay. Format: cell-based, MCF-10A. The gist of the method: (§1)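 Cells were plated and allowed to attach overnight. Compounds were diluted in DMSO (0.5% final), with each concentration in triplicate, and applied for 5 min. Cells were then washed in PBS and given fresh medium. Without irradiation, cells were held 72 h at up to 50 μM. MTT (5 mg/mL stock) was added for 4 h, crystals were dissolved in SDS/HCl overnight, and absorbance was read at 540 nm. CC50 is the concentration killing 50% of cells, taken as the mean of at least three experiments.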
Background: Tetrazolium dyes change colour on reduction, which living cells bring about.

Series [2] in a line: Solubility of the compound in DMSO. Format: physicochemical.
A short description of series [3]: Dark toxicity against human HT-29 cells preincubated for 5 mins followed by compound washout and measured after 72 hrs by MTT assay. Format: cell-based. The gist of the method:
as §1

Series [4] can be described thus: Dark toxicity against human MCF7 cells preincubated for 5 mins followed by compound washout and measured after 72 hrs by MTT assay. The series is classed as cell-based. A digest of the protocol:
as §1

Series [5] has as its system MCF7. The series can be described thus: Phototoxicity against human MCF7 cells preincubated for 5 mins followed by compound washout and subsequent UV irradiation at 1.5 J/cm2 for 5 mins measured after 72 hrs by MTT assay. The series is classed as functional, cell-based. Particulars: MCF7, light or radiation study. The gist of the method: (§2)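 Compounds were diluted in DMSO (0.5% final), applied in triplicate for 5 min, then washed out with PBS. After medium removal, cells were irradiated on ice for 5 min at 365 nm (1.5 J/cm²) and then kept 72 h at 37 °C. Viability was read by MTT at 540 nm and expressed relative to 0.5% DMSO controls given the same treatment. EC50 is the concentration killing 50%, as the mean ± SD of at least three experiments.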

Series [6] concerns A-375. The series is described as follows: Phototoxicity against human A375 cells preincubated for 5 mins followed by compound washout and subsequent UV irradiation at 1.5 J/cm2 for 5 mins measured after 72 hrs by MTT assay. Format: functional, cell-based. The note with it: A-375, light or radiation study. The gist of the method: as §2
Series [7] can be described thus: Dark toxicity against human A375 cells preincubated for 5 mins followed by compound washout and measured after 72 hrs by MTT assay. Format: cell-based, A-375. A digest of the protocol: as §1
The subject of series [8] is MCF-10A. The series can be described thus: Phototoxicity against human MCF10A cells preincubated for 5 mins followed by compound washout and subsequent UV irradiation at 1.5 J/cm2 for 5 mins measured after 72 hrs by MTT assay. Format: cell-based. Particulars: light or radiation study. A digest of the protocol:
as §2

Series [9] concerns HT-29. The series is described as follows: Phototoxicity against human HT-29 cells preincubated for 5 mins followed by compound washout and subsequent UV irradiation at 1.5 J/cm2 for 5 mins measured after 72 hrs by MTT assay. Format: functional, cell-based. The note with it: HT-29, light or radiation study. The gist of the method:
as §2

A short description of series [10]: Selectivity index, ratio of EC50 for human MCF10A cells under UV irradiation at 1.5 J/cm2 to EC50 for human HT-29 cells under UV irradiation at 1.5 J/cm2. The series is classed as toxicity. Particulars: MCF10A cells versus HT-29 cells, read-out: Ratio EC50. A digest of the protocol: (§3)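 SI is the EC50 under irradiation in non-tumor MCF10A cells divided by the EC50 under irradiation in the tumor line. Both were MTT read-outs 72 h after 1.5 J/cm² at 365 nm.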

Series [11] concerns HT-29. The series is described as follows: Phototoxicity index, ratio of CC50 for human HT-29 cells to EC50 for human HT-29 cells under UV irradiation at 1.5 J/cm2.
Series [12] is described as follows: Selectivity index, ratio of EC50 for human MCF10A cells under UV irradiation at 1.5 J/cm2 to EC50 for human A375 cells under UV irradiation at 1.5 J/cm2. The note with it: MCF10A cells versus A375 cells, read-out: Ratio EC50. The series is classed as toxicity. The gist of the method: as §3
Series [13] has as its system A-375. The series is described as follows: Phototoxicity index, ratio of CC50 for human A375 cells to EC50 for human A375 cells under UV irradiation at 1.5 J/cm2.
Series [14] can be described thus: Selectivity index, ratio of EC50 for human MCF10A cells under UV irradiation at 1.5 J/cm2 to EC50 for human MCF7 cells under UV irradiation at 1.5 J/cm2. The series is classed as toxicity. The note with it: MCF10A cells versus MCF7 cells, read-out: Ratio EC50. The gist of the method:
as §3

Regarding `COc1cc(-n2nnc3c4nc(-c5ccccc5)ccc4c(C)nc32)cc(OC)c1OC`, the CC50 at 72 h in series [1], in series [3], in [4] and in series [7] was greater than 50 µM each time. Moreover, the solubility entry in series [2] is “Soluble”. The 50% effective concentration (EC50) in series [5], in series [6], in series [8] and in [9] was greater than 50 µM throughout.

Regarding `COc1ccc(-c2ccc3c(C)nc4oc(-c5cc(OC)c(OC)c(OC)c5)nc4c3n2)cc1`, the solubility entry in series [2] is “Insoluble”.

In the case of `COc1cc(-c2nc3c(nc(C)c4ccc(=O)[nH]c43)o2)cc(OC)c1OC`, the solubility entry in series [2] is recorded as “Insoluble”.

For `Cc1ccc2c(C)nc3c(nnn3-c3ccccc3)c2n1`, the CC50 at 72 h in [1], in [3], in series [4] and in [7] was greater than 50 µM in each case. The solubility entry in series [2] is listed as “Soluble”. Besides, the EC50 in [5], in series [6], in series [8] and in [9] was greater than 50 µM throughout.

As to `COc1ccc(-c2ccc3c(C)nc4c(nnn4-c4cc(OC)c(OC)c(OC)c4)c3n2)cc1`, the solubility result in [2] is reported as “Insoluble”.

For `COc1cc(-c2nc3c(nc(C)c4ccc(C)nc43)o2)cc(OC)c1OC`, the CC50 at 72 h in series [1], in [3], in series [4] and in series [7] was greater than 50 µM each time. In addition, the solubility result in series [2] is reported as “Soluble”. Further, the EC50 in series [5], in [6], in [8] and in series [9] was greater than 50 µM throughout.

For `Cc1nc2c(nnn2-c2ccccc2)c2[nH]c(=O)ccc12`, the CC50 at 72 h in [1], in [3], in [4] and in series [7] was greater than 50 µM each time. For the same compound, in [2], the solubility entry is listed as “Soluble”. Moreover, the EC50 in series [5], in [6], in [8] and in series [9] was greater than 50 µM each time.

Take `COc1ccccc1-c1ccc2c(C)nc3c(nnn3-c3cc(OC)c(OC)c(OC)c3)c2n1`: the CC50 at 72 h in series [1], in series [3], in series [4] and in [7] was greater than 50 µM throughout. Moreover, the solubility entry in [2] was “Soluble”. The EC50 in series [5], in series [6], in series [8] and in series [9] was greater than 50 µM throughout.

`COc1ccc(-c2nc3c(nc(C)c4ccc(C)nc43)o2)cc1`: in series [10], the selectivity ratio was greater than 12. Moreover, the half-maximal cytotoxic concentration (CC50) at 72 h in series [1], in [3], in series [4] and in series [7] was greater than 50 µM in each case. In addition, in series [2], the solubility entry is given as “Soluble”. The EC50 was greater than 50 µM in [5], greater than 50 µM in [6], greater than 50 µM in [8] and 4.28 µM in series [9]. Moreover, the “Ratio CC50/EC50” value in series [11] is recorded as greater than 12.

For `COc1ccc(-n2nnc3c4[nH]c(=O)ccc4c(C)nc32)cc1`, the CC50 at 72 h in [1], in [3], in [4] and in [7] was greater than 50 µM each time. Besides, the solubility result in series [2] is “Soluble”. In addition, the concentration for a half-maximal effect (EC50) in series [5], in series [6], in [8] and in series [9] was greater than 50 µM in each case.

Turning to `COc1ccc(-c2ccc3c(C)nc4oc(-c5ccc(OC)cc5)nc4c3n2)cc1`, in series [2], the solubility entry is on record as “Insoluble”.

Consider `COc1ccc(-c2nc3c(nc(C)c4ccc(-c5ccccc5OC)nc43)o2)cc1`, for which the solubility entry in series [2] was “Insoluble”.

In the case of `Cc1nc2c(nnn2-c2ccccc2)c2nc(-c3ccccc3)ccc12`, the CC50 at 72 h in series [1], in [3], in series [4] and in series [7] was greater than 50 µM each time. Besides, the solubility entry in [2] is “Soluble”. For the same compound, the EC50 in series [5], in series [6], in [8] and in series [9] was greater than 50 µM throughout.

For `Cc1nc2oc(-c3ccccc3)nc2c2[nH]c(=O)ccc12`, the CC50 at 72 h in [1], in series [3], in series [4] and in [7] was greater than 50 µM throughout. Besides, in series [2], the solubility entry was “Soluble”. Besides, the selectivity ratio in [12] stood at 34. The EC50 was greater than 50 µM in series [5], 1.49 µM in [6], greater than 50 µM in series [8] and greater than 50 µM in [9]. For the same compound, in series [13], the “Ratio CC50/EC50” value was greater than 34.

For the compound `COc1ccc(-n2nnc3c4nc(-c5ccccc5)ccc4c(C)nc32)cc1`, the solubility result in [2] is reported as “Insoluble”.

With `COc1ccc(-n2nnc3c4nc(-c5ccccc5OC)ccc4c(C)nc32)cc1`, the selectivity ratio in series [10] is greater than 1; in series [12], 46; in series [14] it was greater than 1. In addition, the CC50 at 72 h in series [1], in series [3], in [4] and in series [7] was greater than 50 µM each time. The solubility entry in series [2] is “Soluble”. Besides, the EC50 in [5] is greater than 50 µM; in series [6], 1.09 µM; in [8], greater than 50 µM; in [9], greater than 50 µM. For the same compound, the “Ratio CC50/EC50” value in [13] is greater than 46.

As for `Cc1nc2oc(-c3ccccc3)nc2c2nc(-c3ccccc3)ccc12`, in [2], the solubility result is reported as “Insoluble”.

In the case of `COc1ccc(-c2ccc3c(C)nc4oc(-c5ccccc5)nc4c3n2)cc1`, the solubility result in series [2] was “Insoluble”.

Take `COc1ccccc1-c1ccc2c(C)nc3c(nnn3-c3ccccc3)c2n1`: the solubility result in series [2] is listed as “Insoluble”.

Consider `COc1ccc(-c2nc3c(nc(C)c4ccc(=O)[nH]c43)o2)cc1`, for which the solubility result in series [2] is recorded as “Insoluble”.

`COc1cc(-n2nnc3c4[nH]c(=O)ccc4c(C)nc32)cc(OC)c1OC`: the solubility result in [2] is recorded as “Insoluble”.

`COc1cc(-n2nnc3c4nc(C)ccc4c(C)nc32)cc(OC)c1OC`: in series [2], the solubility entry is recorded as “Insoluble”.

For the compound `Cc1ccc2c(C)nc3oc(-c4ccccc4)nc3c2n1`, the selectivity ratio in series [10] was greater than 8. Also, the CC50 at 72 h in series [1], in series [3], in [4] and in series [7] was greater than 50 µM throughout. The solubility result in series [2] is recorded as “Soluble”. The EC50 in series [5] was greater than 50 µM; in [6], greater than 50 µM; in series [8], greater than 50 µM; in series [9] it was 6.59 µM. Besides, the “Ratio CC50/EC50” value in [11] is greater than 8.

Regarding `COc1ccc(-c2ccc3c(C)nc4c(nnn4-c4ccc(OC)cc4)c3n2)cc1`, the figures for the selectivity ratio in series [10], in [12] and in [14] were greater than 29, 57 and greater than 1, respectively. The CC50 at 72 h in series [1], in series [3], in series [4] and in [7] was greater than 50 µM throughout. Also, the solubility result in [2] is “Soluble”. The 50% effective concentration (EC50) in series [5] is greater than 50 µM; in series [6], 0.875 µM; in series [8], greater than 50 µM; in series [9] it was 1.74 µM. Moreover, the results for the “Ratio CC50/EC50” value in series [11] and in series [13] were greater than 29 and greater than 57, respectively.
